Reference: ChEMBL document CHEMBL1145084, “Polymer-assisted solution-phase library synthesis and crystal structure of alpha-ketothiazoles as tissue factor VIIa inhibitors” (J Med Chem, 2003)

Tests used:
[1] = target: Prothrombin (Homo sapiens, UniProt P00734); assay: Inhibitory activity against thrombin (IIa).
How it was run: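 Human thrombin (0.28 nM) with H-D-Phe-Pip-Arg-p-nitroaniline (0.06 mM) in 50 mM Tris-HCl pH 8.0, 100 mM NaCl, 0.1% BSA. Immediate background read at 405 nm, then 60 min at room temperature before measuring p-nitroaniline release rate at 405 nm. Seven concentrations in duplicate; % inhibition versus control; IC50 by four-parameter logistic regression.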

[2] = target: T1, Coagulation factor VII (Homo sapiens, UniProt P08709); assay: Inhibitory activity against tissue coagulation factor VII.
T1 sequence (P08709 whole entry): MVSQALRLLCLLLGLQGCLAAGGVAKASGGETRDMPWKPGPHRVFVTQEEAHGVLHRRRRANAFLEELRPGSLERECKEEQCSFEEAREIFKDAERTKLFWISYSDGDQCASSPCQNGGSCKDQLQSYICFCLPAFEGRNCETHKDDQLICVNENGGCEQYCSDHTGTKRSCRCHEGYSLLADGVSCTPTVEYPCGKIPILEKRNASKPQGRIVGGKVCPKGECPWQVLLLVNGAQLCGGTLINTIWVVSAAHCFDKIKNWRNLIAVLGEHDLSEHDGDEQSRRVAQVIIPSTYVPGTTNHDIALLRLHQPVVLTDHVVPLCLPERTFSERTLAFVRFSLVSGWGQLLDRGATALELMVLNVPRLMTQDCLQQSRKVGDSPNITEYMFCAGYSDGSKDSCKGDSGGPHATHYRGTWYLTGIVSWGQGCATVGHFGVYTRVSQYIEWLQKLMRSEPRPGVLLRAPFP
How it was run: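 Complex of recombinant soluble tissue factor (100 nM) and recombinant human Factor VIIa (2 nM). Substrate N-methylsulfonyl-D-Phe-Gly-Arg-p-nitroaniline at 0.4 mM in 5 mM CaCl2, 50 mM Tris-HCl pH 8.0, 100 mM NaCl, 0.1% BSA. Background A405 read first; after 60 min at room temperature, hydrolysis rate read at 405 nm. Duplicates at seven concentrations; IC50 is the duplicate average.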

[3] = target: Thrombin and coagulation factor VII (Homo sapiens) (UniProt P00734+P08709); assay: Selectivity for coagulation factor VIIa over thrombin IIa.; format: protein assay
[4] = target: Coagulation factor X (Homo sapiens, UniProt P00742); assay: Inhibitory activity against coagulation factor X.
Coagulation factor X, sequence (P00742 41-179 limits assumed): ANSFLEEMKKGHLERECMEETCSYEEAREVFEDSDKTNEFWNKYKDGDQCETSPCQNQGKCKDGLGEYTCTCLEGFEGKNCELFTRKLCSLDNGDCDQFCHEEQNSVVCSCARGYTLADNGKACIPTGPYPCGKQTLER
Coagulation factor X, sequence (P00742 235-488 limits assumed): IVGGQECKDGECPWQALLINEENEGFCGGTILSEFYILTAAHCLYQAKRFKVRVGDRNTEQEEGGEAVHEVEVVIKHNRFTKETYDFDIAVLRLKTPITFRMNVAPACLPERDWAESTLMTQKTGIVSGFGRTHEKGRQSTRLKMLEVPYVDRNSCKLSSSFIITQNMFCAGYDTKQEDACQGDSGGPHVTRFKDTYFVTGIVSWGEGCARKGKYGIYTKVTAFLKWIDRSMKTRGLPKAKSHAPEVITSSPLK
How it was run: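 Human Factor Xa (0.3 nM) with chromogenic substrate S-2765 (0.15 mM) in 50 mM Tris-HCl pH 8.0, 100 mM NaCl, 0.1% BSA. A405 background read taken at once, then 60 min at room temperature, then p-nitroaniline release rate at 405 nm. Duplicates at seven concentrations; % inhibition versus control; IC50 from four-parameter logistic fit, averaged over the duplicates.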

Compound | IC50 [1] [nM] | IC50 [2] [nM] | Selectivity [3] | IC50 [4] [nM]
N=C(N)NCCC[C@H](NC(=O)[C@H](Cc1ccc(-c2ccccc2)cc1)NC(=O)[C@@H](Cc1ccccc1)NS(=O)(=O)Cc1ccccc1)C(=O)c1nccs1 | 11200 | 17800 | 1 | 3140
N=C(N)NCCC[C@H](NC(=O)[C@H](Cc1cn(Cc2ccccc2)cn1)NC(=O)[C@@H](Cc1ccccc1)NS(=O)(=O)Cc1ccccc1)C(=O)c1nccs1 | 9920 | 9970 | 1 | 2400
CS(=O)(=O)CC[C@H](NC(=O)[C@@H](Cc1ccccc1)NS(=O)(=O)Cc1ccccc1)C(=O)N[C@@H](CCCN=C(N)N)C(=O)c1nccs1 | 12900 | 13700 | 1 | 2000
N=C(N)NCCC[C@H](NC(=O)[C@H](Cc1ccc(I)cc1)NC(=O)[C@@H](Cc1ccccc1)NS(=O)(=O)Cc1ccccc1)C(=O)c1nccs1 | 6300 | 1560 | 4 | 500
N=C(N)NCCC[C@H](NC(=O)[C@H](Cc1cccc2ccccc12)NC(=O)[C@@H](Cc1ccccc1)NS(=O)(=O)Cc1ccccc1)C(=O)c1nccs1 | > 30000 | 5600 | > 5 | 1800
N=C(N)NCCC[C@H](NC(=O)[C@H](Cc1cc(F)cc(F)c1)NC(=O)[C@@H](Cc1ccccc1)NS(=O)(=O)Cc1ccccc1)C(=O)c1nccs1 | 6820 | 190 | 36 | 180
N=C(N)NCCC[C@H](NC(=O)[C@H](Cc1ccc2ccccc2c1)NC(=O)[C@@H](Cc1ccccc1)NS(=O)(=O)Cc1ccccc1)C(=O)c1nccs1 | 2400 | 1950 | 1 | 770
N=C(N)NCCC[C@H](NC(=O)[C@H](Cc1csc2ccccc12)NC(=O)[C@@H](Cc1ccccc1)NS(=O)(=O)Cc1ccccc1)C(=O)c1nccs1 | 15400 | 500 | 3 | 150
